According to ChEMBL document CHEMBL2146421, “Synthesis and anticonvulsant activity of some new thiazolo[3,2-a][1,3]diazepine, benzo[d]thiazolo[5,2-a][12,6]diazepine and benzo[d]oxazolo[5,2-a][12,6]diazepine analogues” (Eur J Med Chem, 2011):

Columns and labels:
Mus musculus [1] = experiment: Anticonvulsant activity in Swiss albino mouse assessed as protection against maximal electroshock-induced convulsion at 0.37 mmol/kg, ip […]; type: functional
Method in brief: (§1)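 Test compound given i.p. to mice; 30 min later, electric shock was applied through the ears while the mice were hand-restrained. The mice were then released to observe the maximal seizure. Each dose was tested in 10 animals and the percentage protected was recorded.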

Mus musculus [2] = experiment: Anticonvulsant activity in Swiss albino mouse assessed as protection against maximal electroshock-induced convulsion at 0.75 mmol/kg, ip […]; type: functional
Method in brief: (§2)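 Test agent given i.p. to mice; 30 min later electric shock applied through the ears, animals released immediately to observe maximal seizure; percentage protected recorded (10 animals per dose in dose-response runs).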

Mus musculus [3] = experiment: Neurotoxicity in Swiss albino mouse assessed as effect on motor activity at 3 mmol/kg, ip after 30 mins; type: toxicity, organism-based; conditions: in vivo, 0.5 h
Method in brief: (§3)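 Motor activity measured with an activity meter at 0 and 30 min after i.p. dosing, zero time taken as 100%.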

Mus musculus [4] = experiment: Anticonvulsant activity in Swiss albino mouse assessed as protection against pentylenetetrazole-induced convulsion at 3 mmol/kg, ip treated after 30 mins of pentylenetetrazole measured for 30 mins; type: functional
[5] = Toxicity in Swiss albino mouse assessed as mortality at 3 mmol/kg, ip measured 7 to 11 mins before pentylenetetrazole challenge; type: organism-based; conditions: in vivo, read-out: Activity
Method in brief: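 Compounds given i.p. at 3.0, 1.5, 0.75 and 0.375 mmol/kg to 6 mice per compound. Deaths occurring before the PTZ injection were recorded. PTZ (83 mg/kg s.c.) followed 30 min after compound dosing.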

Mus musculus [6] = experiment: Anticonvulsant activity in Swiss albino mouse assessed as protection against bicuculline-induced convulsion at 0.37 mmol/kg, ip […] measured for 30 mins; type: functional
Method in brief: (§4)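 Mice (6 per compound) dosed i.p.; 30 min later given bicuculline 1 mg/kg s.c. (freshly dissolved in 1 ml warmed 0.1 N HCl, made up with 0.9% NaCl), then observed 30 min; percentage anticonvulsion (animals protected) calculated. Dose-response runs used 10 animals per dose.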

Mus musculus [7] = experiment: Anticonvulsant activity in Swiss albino mouse assessed as protection against picrotoxin-induced convulsion at 1.5 mmol/kg, ip […] measured for 30 mins; type: functional
Method in brief: (§5)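 Test compound given i.p.; 30 min later, picrotoxin 3.15 mg/kg s.c. was injected. Picrotoxin was freshly dissolved in 1 ml warmed 0.1 N HCl and made up with 0.9% NaCl. Each dose was tested in 10 animals and the percentage of mice protected from clonic convulsions was recorded.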

Mus musculus [8] = experiment: Anticonvulsant activity in ip dosed Swiss albino mouse assessed as protection against maximal electroshock-induced convulsion; type: functional; method in brief: as §2
Mus musculus [9] = experiment: Neurotoxicity in Swiss albino mouse assessed as inability to climb up backwards in a glass tube within 30 seconds at 1.5 mmol/kg, ip measured after 15 and 25 mins by Chimney test; type: toxicity, organism-based; conditions: in vivo
Method in brief: (§6)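 Chimney test: 15 and 25 min after i.p. dosing (3.0, 1.5, 0.75, 0.375 mmol/kg), inability of mice to climb backwards up a glass tube 25 cm long, 3 cm inner diameter, within 30 s recorded as neurological deficit.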

Mus musculus [10] = experiment: Anticonvulsant activity in Swiss albino mouse assessed as protection against bicuculline-induced convulsion at 1.5 mmol/kg, ip […] measured for 30 mins; type: functional; method in brief: as §4
Mus musculus [11] = experiment: Anticonvulsant activity in Swiss albino mouse assessed as protection against bicuculline-induced convulsion at 3.0 mmol/kg, ip […] measured for 30 mins; type: functional; method in brief: as §4
Mus musculus [12] = experiment: Anticonvulsant activity in Swiss albino mouse assessed as protection against pentylenetetrazole-induced convulsion at 0.37 mmol/kg, ip treated 30 mins before pentylenetetrazole measured for 30 mins
Mus musculus [13] = experiment: Neurotoxicity in Swiss albino mouse assessed as effect on motor activity at 0.75 mmol/kg, ip after 30 mins; type: toxicity, organism-based; conditions: in vivo, 0.5 h; method in brief: as §3
Mus musculus [14] = experiment: Hypnotic activity in Swiss albino mouse assessed as righting reflex at 0.75 mmol/kg, ip; type: ADME, organism-based; conditions: in vivo
[15] = Toxicity in ip dosed Swiss albino mouse assessed as sedative effect; type: organism-based; conditions: in vivo
Mus musculus [16] = experiment: Neurotoxicity in Swiss albino mouse assessed as inability to climb up backwards in a glass tube within 30 seconds at 3 mmol/kg, ip measured after 15 and 25 mins by Chimney test; type: toxicity, organism-based; conditions: in vivo; method in brief: as §6
Mus musculus [17] = experiment: Hypnotic activity in Swiss albino mouse assessed as righting reflex at 3 mmol/kg, ip; type: ADME, organism-based; conditions: in vivo
Mus musculus [18] = experiment: Neurotoxicity in Swiss albino mouse assessed as inability to climb up backwards in a glass tube within 30 seconds at 0.37 mmol/kg, ip measured after 15 and 25 mins by Chimney test; type: toxicity, organism-based; conditions: in vivo; method in brief: as §6
[19] = Therapeutic index, ratio of LD50 for Swiss albino mouse to ED50 for anticonvulsant activity in Swiss albino mouse; type: organism-based; conditions: in vivo, read-out: Ratio LD50/ED50
Method in brief: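 TI was calculated as LD50/ED50. ED50 came from dose-response curves in 10 mice per dose. LD50 was determined by the Spearman–Karber method, with doses at equal logarithmic intervals.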

Mus musculus [20] = organism: Mus musculus; experiment: Protective index, ratio of TD50 for Swiss albino mouse to ED50 for anticonvulsant activity in Swiss albino mouse; type: functional
Method in brief: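 TD50 (median sedative dose) divided by ED50 (median effective dose), from dose-response curves at 10 mice per dose; 95% confidence limits given.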

[21] = Toxicity in Swiss albino mouse by Spearman-Karber method; type: organism-based; conditions: in vivo
Method in brief: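 LD50 in mice was determined by the Spearman–Karber method, with doses chosen at equal logarithmic intervals. 95% confidence limits were reported.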

Mus musculus [22] = experiment: Anticonvulsant activity in Swiss albino mouse assessed as protection against maximal electroshock-induced convulsion at 3.0 mmol/kg, ip […]; type: functional; method in brief: as §2
Mus musculus [23] = experiment: Anticonvulsant activity in Swiss albino mouse assessed as protection against pentylenetetrazole-induced convulsion at 1.5 mmol/kg, ip treated after 30 mins of pentylenetetrazole measured for 30 mins; type: functional
Mus musculus [24] = experiment: Anticonvulsant activity in Swiss albino mouse assessed as protection against picrotoxin-induced convulsion at 0.75 mmol/kg, ip […] measured for 30 mins; type: functional; method in brief: as §5
Mus musculus [25] = experiment: Hypnotic activity in Swiss albino mouse assessed as righting reflex at 1.5 mmol/kg, ip; type: ADME, organism-based; conditions: in vivo
Mus musculus [26] = experiment: Anticonvulsant activity in Swiss albino mouse assessed as protection against pentylenetetrazole-induced convulsion at 0.75 mmol/kg, ip treated after 30 mins of pentylenetetrazole measured for 30 mins; type: functional
Mus musculus [27] = experiment: Neurotoxicity in Swiss albino mouse assessed as effect on motor activity at 1.5 mmol/kg, ip after 30 mins; type: toxicity, organism-based; conditions: in vivo, 0.5 h; method in brief: as §3
Mus musculus [28] = experiment: Neurotoxicity in Swiss albino mouse assessed as inability to climb up backwards in a glass tube within 30 seconds at 0.75 mmol/kg, ip measured after 15 and 25 mins by Chimney test; type: toxicity, organism-based; conditions: in vivo; method in brief: as §6
Mus musculus [29] = experiment: Anticonvulsant activity in Swiss albino mouse assessed as protection against bicuculline-induced convulsion at 0.75 mmol/kg, ip […] measured for 30 mins; type: functional; method in brief: as §4
Mus musculus [30] = experiment: Anticonvulsant activity in Swiss albino mouse assessed as protection against maximal electroshock-induced convulsion at 1.5 mmol/kg, ip […]; type: functional; method in brief: as §1

S=C1CCCN2C=C(Br)SC2=N1
Activity (Mus musculus [1]): 0% | Activity (Mus musculus [2]): 10% | Activity (Mus musculus [3]): 92% | Activity (Mus musculus [4]): 100% | mortality [5]: 0% | Activity (Mus musculus [6]): 0% | Activity (Mus musculus [7]): 66% | ED50 (Mus musculus [8]): 252 mg/kg | Activity (Mus musculus [9]): 25% | Activity (Mus musculus [10]): 50% | Activity (Mus musculus [11]): 100% | Activity (Mus musculus [12]): 25% | Activity (Mus musculus [13]): 52% | Activity (Mus musculus [14]): 0% | TD50 [15]: 398 mg/kg | Activity (Mus musculus [16]): 100% | Activity (Mus musculus [17]): 40% | Activity (Mus musculus [18]): 0% | selectivity ratio [19]: 1.51 | Ratio TD50/ED50 (Mus musculus [20]): 1.58 | LD50 [21]: 380 mg/kg | Activity (Mus musculus [22]): 70% | Activity (Mus musculus [23]): 100% | Activity (Mus musculus [24]): 20% | Activity (Mus musculus [25]): 14% | Activity (Mus musculus [26]): 50% | Activity (Mus musculus [27]): 84% | Activity (Mus musculus [28]): 0% | Activity (Mus musculus [29]): 10% | Activity (Mus musculus [30]): 40%
